Hits are enriched below; roughly 0.72% of the tested compounds scored in any of these assays.
bIAP act: increases bovine intestinal alkaline phosphatase activity. purified bovine IAP, CDP-star luminescence, 30 min; hits give high values; fold of DMSO-control signal, blank-subtracted. activation factor at 20 µM. 200,000 tested, 0.17% active. AID 1016;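 active = activation factor of 2 or more at 20 µM, a signal rise over negative controls twice the positive control's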
mIAP activ: increases mouse intestinal alkaline phosphatase activity; activation factor at 10 µM; muIAP, CDP-Star luminescence, 30 min; hits give high values; 1 = vehicle-only enzyme signal, 0 = enzyme-free wells; 330,000 tested, 0.24% active;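 active = activation factor of at least 2 at 20 µM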
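Assay system: mouse IAP enzyme / Compound: DMSO-dissolved test compounds / Timing: 30 min, room temperature / Measured by: luminescence from enzymatic CDP-Star hydrolysis / Control set: DMSO-only wells, enzyme-free buffer wells as negative control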
mIAP inh: blocks mouse intestinal alkaline phosphatase | inhibition, % at 10 µM | purified mouse IAP, CDP-Star luminescence, 30 min | AID 2806 | 330,000 tested, 0.2% active;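 active = inhibition of at least 40% at 10 µM in the primary screen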;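 note: plate controls were DMSO with enzyme for no effect and no enzyme wells for full effect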
bIAP inhibitor: blocks bovine intestinal alkaline phosphatase activity. purified bovine IAP, CDP-star luminescence, 30 min. inhibition, % at 20 µM. 190,000 tested, under 10 active;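 active = over 50% inhibition of intestinal alkaline phosphatase at 20 µM in the single-dose screen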
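Assay system: bovine IAP enzyme; medium: DEA buffer 100 mM, pH 9.8, with MgCl2 1.0 mM, ZnCl2 0.02 mM; doses: 20 µM single dose; incubation: enzyme reaction for 30 min at room temperature; detection: CDP-star luminescence signal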
hIAP activ: human IAP activation; P09923; purified human IAP, CDP-Star luminescence, 30 min; hits give high values; 1 = vehicle-only enzyme, 0 = enzyme-free background; activation factor at 10 µM; 330,000 tested, 0.16% active;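 active = activation factor of the enzyme at least 2-fold when tested at 20 µM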
Target sequence (P09923 whole entry, looked up): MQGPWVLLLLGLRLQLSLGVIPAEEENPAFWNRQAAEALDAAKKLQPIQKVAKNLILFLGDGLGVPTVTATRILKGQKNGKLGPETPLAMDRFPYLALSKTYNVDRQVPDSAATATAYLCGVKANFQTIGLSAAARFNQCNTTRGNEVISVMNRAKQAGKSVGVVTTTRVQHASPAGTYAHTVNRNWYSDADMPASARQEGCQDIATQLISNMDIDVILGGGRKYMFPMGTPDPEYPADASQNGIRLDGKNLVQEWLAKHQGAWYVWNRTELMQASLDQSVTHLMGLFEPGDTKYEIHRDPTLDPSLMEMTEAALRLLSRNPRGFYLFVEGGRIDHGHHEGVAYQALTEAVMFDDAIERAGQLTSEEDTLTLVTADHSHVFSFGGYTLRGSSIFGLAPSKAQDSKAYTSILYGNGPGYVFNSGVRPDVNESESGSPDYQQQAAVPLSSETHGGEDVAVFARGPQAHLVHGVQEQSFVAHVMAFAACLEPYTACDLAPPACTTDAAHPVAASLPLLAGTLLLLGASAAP
hIAP block: blocks human intestinal alkaline phosphatase; P09923; purified IAP, CDP-Star luminescence, 30 min; inhibition, % at 10 µM; 330,000 tested, 0.12% active; AID 2544;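 active = inhibition reaching a set limit with compound at 10 µM in the primary screen, cut at about 35% in these data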;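 note: plate controls were DMSO wells with enzyme for no effect and no-enzyme buffer wells for full effect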
* marks the source's active call; other numbers are inactive results; i = inactive; nt = no result given.

SMILES	bIAP act	mIAP activ	mIAP inh	bIAP inhibitor	hIAP activ	hIAP block
Cc1nn(C)c(C(=O)NC(=S)Nc2ccccc2Br)c1Cl	nt	0.95	5	nt	0.85	15
C=CC[C@H](CC(=O)NCCO)C(=O)NC[C@@H](OC(=O)[C@H](CC=C)CC(=O)OC(C)(C)C)c1ccccc1	nt	0.91	9	nt	0.98	2
CCOc1ccc(-n2ccnc(SCC(=O)Nc3cccc(OC)c3)c2=O)cc1	nt	0.88	12	nt	1.3	-27
CC(C)(C)n1nc2c(c1NC(=O)c1ccc(Br)o1)CS(=O)C2 (stereo not drawn)	2.6*	0.98	2	-158	1	-2
S=C(Nc1ccc(Oc2ccccc2)cc1)NC1CCCC1	1	2.7*	-172	1	0.98	2
N#Cc1ccc(NC(=O)Nc2ccc(Cl)cc2)cc1	0.9	2.2*	-118	14	0.95	5
CCOc1ccccc1OCC(=O)NCCc1ccc(S(N)(=O)=O)cc1	0.9	0.92	8	8	0.98	2
Cc1nn(Cc2ccc(Cl)cc2Cl)c(C)c1NC(=O)c1sc2ccccc2c1Cl	0.9	0.96	4	13	0.99	1
Cc1ccc(S(=O)(=O)N2CC(=O)N3CCN(CCN)C3C2)cc1 (stereo not drawn)	nt	0.88	12	nt	0.96	4
O=C(NCC(=O)N1CCC2(CC1)NCCc1[nH]cnc12)c1cccc(Cl)c1	nt	0.98	2	nt	1	0
CCN1/C(=C\C=C2\C(=O)N(C)C(=S)N2C)Sc2ccccc21	0.6	0.85	15	35	0.63	37*
CN(C)c1ccc(/C=C(/C(=O)c2ccc(Cl)cc2Cl)n2cncn2)cc1	0.9	0.58	42*	6	0.75	25
O=C(NCCc1c[nH]c2ccccc12)Nc1cccc2ccccc12	0.8	2.3*	-132	22	0.97	2
CC(NC(=O)c1cc2cc(F)ccc2[nH]1)c1ccccc1 (stereo not drawn)	nt	1.2	-21	nt	0.94	6
O=C(O)/C=C/C(=O)Nc1cc(F)ccc1F	nt	1.1	-11	nt	1	-4
CCCCNC(=O)NNC(=O)c1ccco1	1.1	1.1	-7	-9	1.1	-5
Cc1oc(-c2cc(Cl)cc(Cl)c2)cc1C(=O)NCCc1ccccc1	0.9	3.6*	-263	6	1.1	-11
NS(=O)(=O)c1ccc2c(c1)C1C=CCC1C(C1CC=CCC1)N2 (stereo not drawn)	0.8	0.44	56*	21	1	-3
COc1cccc(CNC(=O)CSCc2cnn(-c3ccccc3)c2-n2cccc2)c1OC	2.3*	1	-2	-131	1.2	-22
COc1ccc(NC(=O)Nc2ccc3c(c2)C(=O)N([C@H](C)CO)C[C@H](C)[C@@H](CN(C)C(=O)NC2CCCCC2)O3)cc1	nt	2.4*	-139	nt	1.1	-7
COc1cccc(CNC(=O)CCCn2nc(C)n3c(cc4sccc43)c2=O)c1	nt	1	-4	nt	1	0
COc1cc(/C=N/n2c(-c3n[nH]c4c3CCC4)n[nH]c2=S)cc(OC)c1O	nt	0.85	15	nt	1.7	-66
Cc1ccc(NC(=O)CSc2nc3ccccc3c(=O)n2CCCN2CCCCC2)cc1Cl	2.6*	1.5	-46	-162	1.3	-33
COc1ccc(NC(=O)Nc2cc(C)ccc2OC)cc1	0.9	1	-3	11	0.98	2
CCOc1ccc(NC(=O)CCC(=O)NNC(=O)COc2ccc(C)cc2Br)cc1	nt	0.51	49*	nt	2	-96
SMILES	bIAP act	mIAP activ	mIAP inh	bIAP inhibitor	hIAP activ	hIAP block
CCn1cc(CNCc2cn(-c3ccccc3C)nc2-c2ccc(OC)c(F)c2)cn1	1	0.96	4	0	0.95	5
COc1ccc(CCN2CC(C(=O)Nc3nccs3)CC2=O)cc1OC (stereo not drawn)	nt	1.1	-7	nt	0.98	2
CC1CCN(CCc2nc3cc(NC(=O)NC4CCCCC4)ccc3n2C)CC1	2.5*	1.3	-34	-146	1	-3
CC(=O)OCC(=O)[C@@]1(O)CC[C@H]2[C@@H]3CCC4=CC(=O)C=C[C@]4(C)[C@H]3[C@@H](O)C[C@@]21C	380*	1.2	-17	nt	1.1	-5
Cc1ccccc1-n1nc2c(c1NC(=O)c1ccc(S(=O)(=O)N(C)C)cc1)CSC2	1	0.55	46*	1	0.99	1
O=C(COC(=O)c1cn(-c2ccccc2)nc1-c1ccccc1)Nc1ncc(Cl)cc1Cl	nt	0.95	5	nt	0.93	7
CCO[C@@H]1OC(C(=O)N2CCN(Cc3ccc4c(c3)OCO4)CC2)=C[C@H](c2cn(C(C)=O)c3ccccc23)[C@H]1CCCO	1	0.57	43*	-2	1.1	-10
COc1cccc(NC(=O)CN2C(=O)CSc3ccc(S(=O)(=O)N4CCCCC4)cc32)c1	nt	0.95	5	nt	1	0
Cc1ccc(NC(=S)NCC(C)CSc2ccc(Cl)cc2)cc1 (stereo not drawn)	0.7	2.7*	-165	31	1.4	-36
COc1ccccc1NC(=S)NCCC(c1ccccc1)c1ccccc1	1	2.1*	-108	2	1.1	-6
O=C(NC(Nc1ccc(F)cc1)(C(F)(F)F)C(F)(F)F)c1cccnc1	2*	1	-5	-96	1	-5
CCC(=O)N(CCC(c1ccc(C)cc1)c1ccco1)Cc1ccco1 (stereo not drawn)	nt	1	-2	nt	1.4	-44
Cc1cc(C(=O)OCC(=O)Nc2ccccc2[N+](=O)[O-])c2ccccc2n1	2.1*	1	-4	-108	0.85	15
Cc1cccc(NC(=S)NC(NC(=O)c2ccco2)C(Cl)(Cl)Cl)c1 (stereo not drawn)	0.8	2*	-104	19	1	-2
CCn1ncc(/C=N\NC(=O)c2ccc3c(c2)c(C)c(C)n3Cc2ccccc2)c1C	4.5*	3.4*	-240	-347	0.9	10
O=C(Nc1nc(-c2ccccc2)cs1)NC1CCCCC1	0.8	2.6*	-157	17	1	-5
CC[C@H](C)[C@@H](C(=O)NCCCCCCCCCCC(=O)N1CCN(C(=O)OC(C)(C)C)CC1)n1cc(CCCCCNC(=O)OC(C)(C)C)nn1	nt	2.5*	-150	nt	0.99	0
O=C(NC(=S)NNC(=O)c1cc2ccccc2cc1O)c1ccco1	0.9	0.65	35	8	2.2*	-124
Cc1cc(C2N=C(N)Nc3nc4ccccc4n32)c(C)n1-c1ccccc1Cl (stereo not drawn)	4.1*	2	-96	-312	0.81	20
Cc1c(Cl)cccc1NC(=O)NC1CCCCC1	0.6	1.1	-14	39	0.91	9
